The text below walks through data of ChEMBL document CHEMBL1147109, “Genetic elements carrying erm(B) in Streptococcus pyogenes and association with tet(M) tetracycline resistance gene” (2007).

The MIC is the lowest concentration that inhibits growth of the organism.

Test [1] relates to Streptococcus pyogenes. As to the kind of experiment: Antimicrobial activity against erythromycin-resistant Streptococcus pyogenes A-3 transconjugated with erm(B) and tet(M) genes. The test is classed as functional. In a few lines: (§1)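 Transconjugants came from membrane-filter mating of the donor strain into recipient S. pyogenes 12RF (rifampin- and fusidic acid-resistant), done at least three times, and were confirmed by PCR to carry erm(B) and tet(M). MICs were then determined by broth microdilution to CLSI recommendations, with S. pneumoniae ATCC 49619 as quality control.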

Test [2] concerns Streptococcus pyogenes. As to the kind of experiment: Antimicrobial activity against erythromycin-resistant Streptococcus pyogenes B-83 transconjugated with erm(B) and tet(M) genes. The test is classed as functional. In a few lines: as §1
In test [3] the test system is Streptococcus pyogenes. Description: Antimicrobial activity against erythromycin-resistant Streptococcus pyogenes C-105 transconjugated with erm(B) and tet(M) genes. Type of test: functional. In a few lines: as §1
Test [4] relates to Streptococcus pyogenes. Description: Antimicrobial activity against tetracyclin-resistant Streptococcus pyogenes C-105 transconjugated with erm(B) and tet(M) genes. Type of test: functional. The gist of the method:
as §1

Test [5] deals with Streptococcus pyogenes. As to the kind of experiment: Antimicrobial activity against erythromycin-resistant Streptococcus pyogenes D-112 transconjugated with erm(B) and tet(M) genes. The test is classed as functional. The gist of the method:
as §1

Test [6] relates to Streptococcus pyogenes. Description: Antimicrobial activity against erythromycin-resistant Streptococcus pyogenes E-115 transconjugated with erm(B) and tet(M) genes. Type of test: functional. The gist of the method:
as §1

For test [7], the system named is Streptococcus pyogenes. As to the kind of experiment: Antimicrobial activity against Streptococcus pyogenes iMLS-A isolate A expressing tet(M), tndX gene. Type of test: functional. The gist of the method:
(§2)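 Broth microdilution MICs per CLSI against clinical S. pyogenes isolates carrying erm(B); S. pneumoniae ATCC 49619 as quality control. For some isolates, tetracycline MICs were also read after induction: colonies from overnight brain heart infusion agar were grown on brain heart infusion agar with or without subinhibitory tetracycline (0.05 μg/ml), harvested within 20 h, then tested.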

Test [8] concerns Streptococcus pyogenes. As to the kind of experiment: Antimicrobial activity against tetracycline-susceptible Streptococcus pyogenes iMLS-A isolate expressing erm(B). The test is classed as functional. The gist of the method:
as §2

Test [9] has as its system Streptococcus pyogenes. As to the kind of experiment: Antimicrobial activity against tetracyclin-resistant Streptococcus pyogenes cMLS isolate expressing erm(B). The test is classed as functional. In a few lines: (§3)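 Broth microdilution MICs run to CLSI recommendations on clinical erm(B)-carrying S. pyogenes isolates, with S. pneumoniae ATCC 49619 as quality control. In some isolates, tetracycline MICs were also measured on cells grown for no longer than 20 h on brain heart infusion agar, with or without subinhibitory tetracycline (0.05 μg/ml).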

For test [10], the system named is Streptococcus pyogenes. Description: Antimicrobial activity against tetracycline-susceptible Streptococcus pyogenes cMLS isolate expressing erm(B). The test is classed as functional. The gist of the method:
as §2

The test system of test [11] is Streptococcus pyogenes. Description: Antimicrobial activity against Streptococcus pyogenes cMLS isolate B expressing tet(M), int, Xis gene. Type of test: functional. The gist of the method:
as §3

In test [12] the test system is Streptococcus pyogenes. As to the kind of experiment: Antimicrobial activity against tetracycline-susceptible Streptococcus pyogenes cMLS isolate D expressing tet(M), Xis, tnpA, tnpR gene. Type of test: functional. The gist of the method: as §2
The test system of test [13] is Streptococcus pyogenes. As to the kind of experiment: Antimicrobial activity against tetracycline-susceptible Streptococcus pyogenes cMLS isolate E expressing tet(M), tndX gene. The test is classed as functional. In a few lines:
as §2

For test [14], the system named is Streptococcus pyogenes. Description: Antimicrobial activity against tetracycline-susceptible Streptococcus pyogenes cMLS isolate F. The test is classed as functional. In a few lines: as §2
Test [15] concerns Streptococcus pyogenes. Description: Antimicrobial activity against tetracycline-susceptible Streptococcus pyogenes cMLS isolate G expressing tnpA, tnpR gene. The test is classed as functional. In a few lines:
as §2

Test [16] relates to Streptococcus pyogenes. Description: Antimicrobial activity against tetracycline-resistant Streptococcus pyogenes cMLS isolate C expressing tet(M), Xis, tnpA, tnpR gene.

SMILES strings stand for the structures. ≈ marks a conversion by molar mass, not a printed value. Some results are limits rather than exact numbers.

`CC[C@H]1OC(=O)[C@H](C)[C@@H](O[C@H]2C[C@@](C)(OC)[C@@H](O)[C@H](C)O2)[C@H](C)[C@@H](O[C@@H]2O[C@H](C)C[C@H](N(C)C)[C@H]2O)[C@](C)(O)C[C@@H](C)C(=O)[C@H](C)[C@@H](O)[C@]1(C)O` [ERYTHROMYCIN]: the MIC in [1], in [2], in [3], in test [4], in [5] and in test [6] was greater than 128 µg/mL throughout.

On to `CN(C)[C@@H]1C(O)=C(C(N)=O)C(=O)[C@@]2(O)C(O)=C3C(=O)c4c(O)cccc4[C@@](C)(O)[C@H]3C[C@@H]12` [TETRACYCLINE], for which the MIC in [7] is 0.125 µg/mL (≈ 0.281 µM); in [8], no more than 0.125 µg/mL; in test [9] it was 32 µg/mL (≈ 72 µM); in [10], no more than 0.125 µg/mL; in [11], 32 µg/mL (≈ 72 µM); in test [12], 0.125 µg/mL (≈ 0.281 µM). For the same molecule, the MIC in test [13] was 0.125 µg/mL (≈ 0.281 µM); in test [14], 0.125 µg/mL (≈ 0.281 µM); in test [15], 0.125 µg/mL (≈ 0.281 µM); in test [1], 0.25 µg/mL (≈ 0.563 µM); in test [2] it was 32 µg/mL (≈ 72 µM); in test [3], 32 µg/mL (≈ 72 µM). Further, the MIC in test [4] turned out to be 32 µg/mL (≈ 72 µM); in [5] it was 0.25 µg/mL (≈ 0.563 µM); in test [6], 0.25 µg/mL (≈ 0.563 µM); in test [16], 32 µg/mL (≈ 72 µM).
